Assay results as given in ChEMBL document CHEMBL4312006, “A novel chalcone derivative as Nrf2 activator attenuates learning and memory impairment in a scopolamine-induced mouse model” (Eur J Med Chem, 2020).
Calls of active or inactive are those of the source. The rule behind the calls is not given here.

What was measured:
[1] = biological target: T1, Nuclear factor erythroid 2-related factor 2 (Mus musculus) (UniProt Q60795); test: Activation of NRF2 in mouse BV2 cells assessed as increase in HO1 protein expression at 3 uM incubated for 6 hrs by Western blot analysis; format: cell-based
T1 sequence (whole entry): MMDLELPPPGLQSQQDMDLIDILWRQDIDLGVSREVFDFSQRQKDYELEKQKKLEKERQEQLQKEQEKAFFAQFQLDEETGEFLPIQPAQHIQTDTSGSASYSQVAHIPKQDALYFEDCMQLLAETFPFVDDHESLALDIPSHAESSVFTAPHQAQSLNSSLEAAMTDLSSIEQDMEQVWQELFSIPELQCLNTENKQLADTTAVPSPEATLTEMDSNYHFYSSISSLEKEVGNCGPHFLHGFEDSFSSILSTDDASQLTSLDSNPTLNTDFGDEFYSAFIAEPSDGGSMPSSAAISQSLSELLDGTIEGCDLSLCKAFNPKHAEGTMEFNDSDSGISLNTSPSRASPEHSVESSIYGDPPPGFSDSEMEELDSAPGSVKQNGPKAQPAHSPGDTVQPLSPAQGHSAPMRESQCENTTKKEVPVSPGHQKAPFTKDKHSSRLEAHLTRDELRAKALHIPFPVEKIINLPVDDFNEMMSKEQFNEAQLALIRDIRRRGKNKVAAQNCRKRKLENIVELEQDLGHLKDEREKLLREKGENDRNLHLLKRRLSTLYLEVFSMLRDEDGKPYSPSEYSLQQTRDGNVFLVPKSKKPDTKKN
Procedure, shortened: (§1)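 BV-2 cells washed in ice-cold PBS and lysed on ice for 40 min in RIPA buffer with protease inhibitors. Nuclear fractions prepared separately. 10 μg protein run on SDS-PAGE and blotted to PVDF. Membranes blocked in 5% skim milk/TBST and probed overnight at 4 °C for Nrf2, HO-1, GCLM or SOD1. HRP secondary with ECL detection. Band densities normalised to Lamin B1 or β-actin.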

[2] = biological target: T1, Nuclear factor erythroid 2-related factor 2 (Mus musculus); test: Activation of NRF2 in mouse BV2 cells assessed reduction in LPS-stimulated IL-6 level preincubated for 3 hrs followed by LPS stimulation for 24 hrs by ELISA; format: cell-based
Procedure, shortened: (§2)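 BV-2 cells pre-incubated with a range of compound concentrations for 3 h, then stimulated with 0.2 μg/mL LPS for 24 h. TNF-α or IL-6 in the culture medium quantified by sandwich ELISA kits. Compared with LPS-treated control by one-way ANOVA with Dunnett's test.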

Mus musculus = test: Antioxidant activity in mouse assessed as inhibition of scopolamine-induced reduction in SOD activity at 30 mg/kg, po administered for 5 days and measured on day 5 by WST-1 based assay; format: functional, organism-based
Procedure, shortened: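 Male C57BL/6N mice (10 weeks) dosed 30 mg/kg/day compound in saline by oral gavage for 5 days, with scopolamine 2 mg/kg i.p. Hippocampus homogenised in sucrose buffer (pH 7.4) and centrifuged 40 min at 4 °C. SOD activity in the supernatant measured by WST-1 kit and given as U/mg protein. One-way ANOVA with Tukey's test.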

[3] = biological target: T1, Nuclear factor erythroid 2-related factor 2 (Mus musculus); test: Activation of NRF2 in mouse BV2 cells assessed as inhibition of LPS-stimulated iNOS expression preincubated for 3 hrs followed by LPS stimulation for 24 hrs by Western blot analysis; format: cell-based
Procedure, shortened: (§3)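 LPS-stimulated BV-2 cells pretreated with compound for 3 h. iNOS immunoblot (1:500) on 10 μg RIPA lysate protein, detected by ECL. Densities normalised to β-actin or Lamin B1 and compared with LPS-treated control.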

[4] = Stability in human plasma assessed as compound remaining after 30 mins; format: ADME, cell-free; conditions: read-out: Stability
[5] = biological target: T1, Nuclear factor erythroid 2-related factor 2 (Mus musculus); test: Activation of NRF2 in mouse BV2 cells assessed as inhibition of H2O2-induced reduction in SOD activity incubated for 6 hrs followed by H2O2 stimulation and measured after 18 hrs by WST-1 based assay; format: cell-based
Procedure, shortened: (§4)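 BV-2 cells (1.0×10^6) treated with compound for 24 h, or for 6 h followed by 400 μM H2O2 for 18 h. Cells washed, sonicated in ice-cold PBS and centrifuged; supernatant assayed by WST-1/superoxide inhibition. Activity derived from the IC50 of the inhibition curve and given as U/mg protein (1 U = 50% inhibition of WST-1 reduction).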

[6] = biological target: T1, Nuclear factor erythroid 2-related factor 2 (Mus musculus); test: Activation of NRF2 in mouse BV2 cells assessed as increase in HO1 protein expression at 10 uM incubated for 12 hrs by Western blot analysis; format: cell-based; procedure, shortened: as §1
[7] = biological target: T1, Nuclear factor erythroid 2-related factor 2 (Mus musculus); test: Activation of NRF2 in mouse BV2 cells assessed as increase in GCLM protein expression at 3 uM incubated for 6 hrs by Western blot analysis; format: cell-based; procedure, shortened: as §1
Homo sapiens = organism: Homo sapiens; test: Inhibition of H2O2-stimulated ROS production in […] BV2 cells at 10 uM preincubated for 24 hrs followed by H2O2 stimulation for 20 mins by DCFH-DA dye based assay; format: functional, cell-based
Procedure, shortened: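 BV-2 microglial cells pretreated with 10 μM compound for 24 h, then exposed to a series of H2O2 concentrations for 20 min. Intracellular ROS measured by DCFH-DA fluorescence. One-way ANOVA with Tukey's test.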

CYP3A4 = CYP3A4 (Homo sapiens, UniProt P08684); test: Inhibition of CYP3A4 (unknown origin) assessed as remaining activity relative to control; format: ADME
Sequence of CYP3A4 (P08684 whole entry): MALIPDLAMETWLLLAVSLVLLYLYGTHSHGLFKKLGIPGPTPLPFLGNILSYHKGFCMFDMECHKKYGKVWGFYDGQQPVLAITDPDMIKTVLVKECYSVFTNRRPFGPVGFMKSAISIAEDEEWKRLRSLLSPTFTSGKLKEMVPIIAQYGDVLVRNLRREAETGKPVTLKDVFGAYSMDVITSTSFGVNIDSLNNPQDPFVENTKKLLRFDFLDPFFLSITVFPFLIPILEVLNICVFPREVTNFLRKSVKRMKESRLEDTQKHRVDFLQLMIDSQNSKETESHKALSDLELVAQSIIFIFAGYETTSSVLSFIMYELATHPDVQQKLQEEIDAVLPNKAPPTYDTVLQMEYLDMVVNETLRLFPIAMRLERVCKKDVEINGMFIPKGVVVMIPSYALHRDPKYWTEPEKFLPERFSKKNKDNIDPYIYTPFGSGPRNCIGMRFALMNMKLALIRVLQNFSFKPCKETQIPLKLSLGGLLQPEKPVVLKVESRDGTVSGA

[8] = biological target: T1, Nuclear factor erythroid 2-related factor 2 (Mus musculus); test: Activation of NRF2 in mouse BV2 cells assessed as upregulation of HO1 at 20 uM by ELISA relative to control; format: cell-based
[9] = biological target: T1, Nuclear factor erythroid 2-related factor 2 (Mus musculus); test: Activation of NRF2 in mouse BV2 cells assessed as increase in nuclear NRF2 level at 10 uM incubated for 2 hrs by Western blot analysis; format: cell-based; procedure, shortened: as §1
[10] = biological target: Keap1/Nrf2 (Homo sapiens) (UniProt Q16236+Q14145); test: (§5) Activation of NRF2 in human U2OS cells co-expressing Keap1 (unknown origin) assessed as induction of NRF2 translocation to nucleus incubated for 6 hrs by beta-galactosidase based chemiluminescent assay; format: cell-based
Sequence of Keap1/Nrf2 (Homo sapiens) (Q14145 whole entry, looked up): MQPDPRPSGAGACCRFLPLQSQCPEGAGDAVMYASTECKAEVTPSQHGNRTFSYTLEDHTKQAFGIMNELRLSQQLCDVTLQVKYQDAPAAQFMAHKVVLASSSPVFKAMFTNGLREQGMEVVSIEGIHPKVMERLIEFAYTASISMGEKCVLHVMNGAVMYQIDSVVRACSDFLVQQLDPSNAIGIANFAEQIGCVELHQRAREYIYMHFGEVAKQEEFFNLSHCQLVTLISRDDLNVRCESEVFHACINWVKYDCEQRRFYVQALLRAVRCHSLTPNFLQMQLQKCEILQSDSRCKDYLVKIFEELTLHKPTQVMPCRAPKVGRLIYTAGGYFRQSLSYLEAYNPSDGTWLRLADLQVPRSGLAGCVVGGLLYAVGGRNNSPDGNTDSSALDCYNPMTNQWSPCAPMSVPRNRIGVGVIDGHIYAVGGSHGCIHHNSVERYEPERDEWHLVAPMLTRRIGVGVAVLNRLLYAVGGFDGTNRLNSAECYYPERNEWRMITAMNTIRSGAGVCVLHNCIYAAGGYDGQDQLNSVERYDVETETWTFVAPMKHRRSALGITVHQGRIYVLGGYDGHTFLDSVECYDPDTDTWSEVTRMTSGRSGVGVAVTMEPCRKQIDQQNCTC
Sequence of Keap1/Nrf2 (Homo sapiens) (Q16236 whole entry, looked up): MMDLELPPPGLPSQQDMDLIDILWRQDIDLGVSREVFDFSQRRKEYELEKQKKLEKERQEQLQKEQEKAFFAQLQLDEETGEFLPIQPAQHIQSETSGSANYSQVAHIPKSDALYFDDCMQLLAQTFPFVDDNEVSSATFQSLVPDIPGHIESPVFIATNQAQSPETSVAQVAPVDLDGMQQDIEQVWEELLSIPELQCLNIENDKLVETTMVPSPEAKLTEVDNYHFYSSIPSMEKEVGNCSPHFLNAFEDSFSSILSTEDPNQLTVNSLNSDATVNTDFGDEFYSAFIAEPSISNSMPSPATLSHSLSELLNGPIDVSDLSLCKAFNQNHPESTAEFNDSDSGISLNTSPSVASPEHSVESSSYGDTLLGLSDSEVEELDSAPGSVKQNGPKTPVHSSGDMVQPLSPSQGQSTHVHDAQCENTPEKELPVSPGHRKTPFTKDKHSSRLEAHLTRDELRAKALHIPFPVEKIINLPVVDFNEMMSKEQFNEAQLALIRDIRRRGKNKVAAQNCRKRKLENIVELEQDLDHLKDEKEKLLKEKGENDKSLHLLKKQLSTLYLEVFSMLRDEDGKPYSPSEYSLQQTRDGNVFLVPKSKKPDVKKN
Procedure, shortened: (§6)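 PathHunter U2OS cells engineered to co-express enzyme donor-tagged NRF2 and nuclear-localized enzyme acceptor; Nrf2 nuclear translocation reconstitutes β-galactosidase. Cells in 96-well plates exposed to a range of compound concentrations for 6 h at room temperature (20–23 °C), then 1 h with detection reagent in the dark; chemiluminescence (RLU) read. EC50 from concentration-response curve, mean ± SEM, triplicate.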

Keap1/Nrf2 = Keap1/Nrf2 (Homo sapiens, UniProt Q14145+Q16236); test: as §5; format: cell-based; procedure, shortened: as §6
Sequence of Keap1/Nrf2 (Q16236 whole entry): as the sequence (Q16236 whole entry, looked up) above
Sequence of Keap1/Nrf2 (Q14145 whole entry): as the sequence (Q14145 whole entry, looked up) above

[11] = biological target: T1, Nuclear factor erythroid 2-related factor 2 (Mus musculus); test: Activation of NRF2 in mouse BV2 cells assessed as inhibition of LPS-stimulated iNOS expression at 10 uM preincubated for 3 hrs followed by LPS stimulation for 24 hrs by Western blot analysis relative to control; format: cell-based; set-up: scale not given: the % may be the effect or the level left; procedure, shortened: as §3
[12] = Stability in human liver microsomes assessed as compound remaining after 30 mins; format: ADME, Microsome; conditions: read-out: Stability
CYP2D6 = CYP2D6 (Homo sapiens, UniProt P10635); test: Inhibition of CYP2D6 (unknown origin) assessed as remaining activity relative to control; format: ADME
Sequence of CYP2D6 (P10635 whole entry): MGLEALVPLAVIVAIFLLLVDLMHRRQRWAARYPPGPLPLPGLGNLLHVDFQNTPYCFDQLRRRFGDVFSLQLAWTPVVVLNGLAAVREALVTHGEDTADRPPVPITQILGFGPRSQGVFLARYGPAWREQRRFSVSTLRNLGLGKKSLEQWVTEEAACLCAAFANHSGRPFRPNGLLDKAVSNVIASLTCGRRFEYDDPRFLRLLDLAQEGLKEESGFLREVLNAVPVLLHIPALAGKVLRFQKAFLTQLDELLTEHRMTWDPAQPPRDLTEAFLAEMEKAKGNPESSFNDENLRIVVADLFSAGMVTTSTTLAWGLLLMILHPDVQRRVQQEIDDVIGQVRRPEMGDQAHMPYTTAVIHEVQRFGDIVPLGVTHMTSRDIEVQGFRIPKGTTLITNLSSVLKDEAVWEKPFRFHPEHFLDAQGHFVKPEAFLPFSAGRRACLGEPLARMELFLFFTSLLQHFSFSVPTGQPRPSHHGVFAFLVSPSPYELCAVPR

[13] = biological target: T1, Nuclear factor erythroid 2-related factor 2 (Mus musculus); test: Activation of NRF2 in mouse BV2 cells assessed as increase in SOD activity incubated for 24 hrs by WST-1 based assay; format: cell-based; procedure, shortened: as §4
[14] = biological target: T1, Nuclear factor erythroid 2-related factor 2 (Mus musculus); test: Activation of NRF2 in mouse BV2 cells assessed reduction of LPS-stimulated TNF-alpha level preincubated for 3 hrs followed by LPS stimulation for 24 hrs by ELISA; format: cell-based; procedure, shortened: as §2
[15] = biological target: T1, Nuclear factor erythroid 2-related factor 2 (Mus musculus); test: Activation of NRF2 in mouse BV2 cells assessed as increase in nuclear NRF2 level incubated for 6 hrs by Western blot analysis; format: cell-based; procedure, shortened: as §1

Structure (SMILES): CN1CCN(C(=O)COc2ccc(C(=O)/C=C/c3ccccc3C(F)(F)F)cc2)CC1.Cl
- Activity [1]: Active
- Activity [2]: Dose-dependent effect
- Activity (Mus musculus): Active
- Activity [3]: Dose-dependent effect
- remaining at 0.5 h [4]: > 100%
- Activity [5]: Active
- fold change (FC) [6]: > 7
- Activity [7]: Active
- inhibition (Homo sapiens): Active
- activity (CYP3A4): > 100%
- Activity [8]: 589%
- Activity [9]: Active
- Activity [10]: Dose-dependent effect
- EC50 (Keap1/Nrf2): 630 nM
- Activity [11]: 100%
- remaining at 0.5 h [12]: 16.1%
- activity (CYP2D6): > 100%
- Activity [13]: Dose-dependent effect
- Activity [14]: Dose-dependent effect
- Activity [15]: Dose-dependent effect
